From PubChem BioAssay
Only some compounds are listed: those with a hit (about 1.8% of all), similar ones and a draw of the others.
SUMO HTRF inh – inhibitors of in vitro SUMOylation cascade, primary screen, biochemical, HTRF, uHTS | SUMO-conjugating enzyme UBC9 (Homo sapiens), P63279 | HTRF SUMOylation assay, SAE1/SAE2 + UBC9 | inhibition, % at 35 µM | 290,000 tested, 0.36% active; in the data active = inhibition above about 50%, passing the limit was not always enough; inconclusive = no clear call, values can overlap the other calls
Target sequence (P63279 whole entry, looked up): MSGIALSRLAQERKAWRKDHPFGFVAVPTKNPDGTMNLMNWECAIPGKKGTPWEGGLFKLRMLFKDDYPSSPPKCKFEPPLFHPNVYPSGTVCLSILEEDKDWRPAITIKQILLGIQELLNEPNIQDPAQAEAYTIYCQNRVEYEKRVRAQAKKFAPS
PABP FP inh – PABP poly(A) RNA binding inhibitors, primary screen, biochemical, fluorescence polarization, uHTS. Polyadenylate-binding protein 1 (Homo sapiens), P11940. calls only at 35 µM. 290,000 tested, 1% active. AID 2014, 2009;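 also: calls also rest on retests at 20 µM and on dose response follow-up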
eIF4E-4G inh – eIF4E–eIF4G protein interaction inhibitors, primary screen, biochemical, uHTS, TR-FRET, eIF4GI fragment; Eukaryotic translation initiation factor 4E (Mus musculus) + Eukaryotic translation …; TR-FRET eIF4E-eIF4GI(517-606) binding, 2 h; inhibition, % at 21.7 µM; 220,000 tested, 0.37% active; AID 782, 2007;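 active = inhibition above about 30%, limit read from the data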;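 also: 0% = full FRET control wells and 100% = background wells lacking eIF4GI fragment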
PABP1 MLLE inh – inhibitors of PABP1 MLLE–PAM2 peptide binding, primary screen, biochemical, fluorescence polarization, FITC-PAM2, GST-MLLE; Polyadenylate-binding protein 1 (Homo sapiens), P11940; inhibition, % at 20 µM; 360,000 tested, 0.36% active; AID 588489, 2011; in the data active = inhibition above about 35%, passing the limit was not always enough;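 also: plate controls were DMSO wells with GST-MLLE for no effect and wells lacking GST-MLLE protein for full effect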
core dimer inh – inhibitors of HCV core protein dimerization, primary screen, biochemical, TR-FRET, high-throughput. inhibition, % at 5 µM. TR-FRET GST/Flag-core106 dimerization, 1536-well. 300,000 tested, 0.33% active;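 active = inhibition above the mean of all tested compounds plus 3 SD, set per screening campaign, cut at about 45% in these data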
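Test system: GST/Flag-tagged HCV core106 proteins; Medium: KF-containing HEPES buffer, pH 7.45, DTT, CHAPS, BSA; Times: compound-protein-antibody incubation 4 h at 22.5 °C; Detection: TR-FRET 671 and 617 nm emission; Benchmarks: wells lacking GST-core106 and wells with excess unlabelled core106.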
eIF4H inh – human eIF4H binding inhibitors, primary screen, translation initiation inhibitor project, biochemical, uHTS, fluorescence polarization | Eukaryotic translation initiation factor 4H (Homo sapiens), Q15056 | 290,000 tested, 0.94% active | inhibition, % at 35 µM | AID 2012, 2009 | eIF4H fluorescence polarization binding assay;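 also: calls also rest on retests at 20 µM and on dose response follow-up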
An asterisk follows results filed as active; [ ] = dose if it differs, or a comment. Unless noted, no rule for the calls is given here.

How did CC1C(=O)N2CCCc3cc(NC(=O)C(=O)NCc4cccnc4)cc1c32 (stereo not drawn) do in these assays?
PABP1 MLLE inh: 2; core dimer inh: -1

What do the screens show for `Cc1ccc(S(=O)(=O)CCSC(=N)N)cc1`?
SUMO HTRF inh: -6; PABP FP inh: inactive; eIF4E-4G inh: -1; PABP1 MLLE inh: 21; core dimer inh: -9; eIF4H inh: -1

How did CC(C)c1nc2sc3c(=S)nc[nH]c3c2c2c1CCC2 do in these assays?
SUMO HTRF inh: 6; PABP FP inh: inactive; eIF4E-4G inh: -6; PABP1 MLLE inh: 12; core dimer inh: 43; eIF4H inh: -3

How did O=C(O)c1ccc(N/N=C/c2cc3c(cc2[N+](=O)[O-])OCO3)cc1 do in these assays?
SUMO HTRF inh: 26; eIF4E-4G inh: 2; PABP1 MLLE inh: 26; core dimer inh: -22

How did NC(=O)c1ccc(NC(=O)CN2CCN(S(=O)(=O)c3ccc4c(c3)OCCO4)CC2)cc1 do in these assays?
PABP1 MLLE inh: -3

What do the screens show for `CCn1c2ccccc2c2cc(NC(=O)c3ccc(=O)oc3)ccc21`?
SUMO HTRF inh: 36; PABP FP inh: inconclusive; eIF4E-4G inh: -3; PABP1 MLLE inh: -34; core dimer inh: 15; eIF4H inh: inconclusive

Results for CC(C)CNc1nc(=S)nc(N(C)C)[nH]1 ?
SUMO HTRF inh: 18; PABP FP inh: inactive; eIF4E-4G inh: 5; PABP1 MLLE inh: 43*; core dimer inh: -3; eIF4H inh: -12

How did O=C1c2ccccc2COc2ccc(O)cc21 do in these assays?
SUMO HTRF inh: 2; PABP FP inh: inactive; eIF4E-4G inh: 0; PABP1 MLLE inh: 8; core dimer inh: -2; eIF4H inh: 51*

Results for O=C1CCC(=O)c2ccc3c4c(ccc1c24)CC3 ?
PABP1 MLLE inh: 11

What do the screens show for `CN1CCC(N(C)C(=O)c2ccc(Cl)c(S(=O)(=O)N3CCc4ccccc43)c2)CC1`?
PABP1 MLLE inh: 17

What do the screens show for `Cc1cc(N)ccc1NC(=O)CN1CCOCC1`?
SUMO HTRF inh: 12; PABP FP inh: inactive; PABP1 MLLE inh: -7; core dimer inh: -7; eIF4H inh: -12

Results for Cc1ccc(-n2c(=O)c3c4c(sc3n3c(=S)[nH]nc23)CCC4)cc1 ?
SUMO HTRF inh: 7; PABP FP inh: inactive; eIF4E-4G inh: 26; PABP1 MLLE inh: -94; core dimer inh: -5; eIF4H inh: 0

How did Cc1ccc(CNC(=O)c2ccc(COc3ccccc3)cc2)cc1 do in these assays?
SUMO HTRF inh: -3; PABP FP inh: inactive; eIF4E-4G inh: 2; PABP1 MLLE inh: 9; core dimer inh: 13; eIF4H inh: -9

What do the screens show for `O=C(CSc1ncn(-c2ccccc2)n1)N1CCc2ccccc21`?
SUMO HTRF inh: 0; PABP FP inh: inactive; eIF4E-4G inh: 31*[fluorescence artefact?]; PABP1 MLLE inh: 20; core dimer inh: 14; eIF4H inh: -6

How did COn1c2c(c3c4nonc4ccc31)CCCC2 do in these assays?
SUMO HTRF inh: 40; PABP FP inh: active; eIF4E-4G inh: 5; PABP1 MLLE inh: 24; core dimer inh: -9; eIF4H inh: 26

What do the screens show for `Cc1cc(C)n(-c2cc(N3CCN(S(=O)(=O)c4ccc5ccccc5c4)CC3)ccc2[N+](=O)[O-])n1`?
SUMO HTRF inh: 12; PABP FP inh: inactive; eIF4E-4G inh: -21; PABP1 MLLE inh: -13; core dimer inh: 54*; eIF4H inh: -11

Results for Clc1ccc(C[n+]2csc3ccccc32)cc1 ?
SUMO HTRF inh: -8; PABP FP inh: inactive; eIF4E-4G inh: 0; PABP1 MLLE inh: 13; core dimer inh: 0; eIF4H inh: 1

What do the screens show for `NC(=O)CC(NC(=O)c1cccc(Br)c1)c1ccc(N2CCN(c3ccccn3)CC2)c([N+](=O)[O-])c1` (stereo not drawn)?
SUMO HTRF inh: 6; PABP FP inh: inactive; PABP1 MLLE inh: -3; core dimer inh: 19; eIF4H inh: -4

How did COc1cccc(C(=O)N2CCC(n3nccc3NC(=O)C(OC)c3ccccc3)CC2)c1 (stereo not drawn) do in these assays?
SUMO HTRF inh: 6; PABP FP inh: inactive; PABP1 MLLE inh: 5; core dimer inh: -8; eIF4H inh: 0

What do the screens show for `COc1ccc(C2=NN(C(=O)CCCC(=O)O)C(c3cn(-c4ccccc4)nc3-c3ccccc3)C2)cc1` (stereo not drawn)?
PABP FP inh: inactive; eIF4E-4G inh: -5; PABP1 MLLE inh: -7; core dimer inh: 25; eIF4H inh: 74*

How did c1cncc(COC2CCCN(Cc3nc(-c4cccs4)no3)C2)c1 (stereo not drawn) do in these assays?
SUMO HTRF inh: 3; PABP FP inh: inactive; eIF4E-4G inh: 2; PABP1 MLLE inh: 23; core dimer inh: 4; eIF4H inh: -12

How did CCc1ccccc1N(C(C)=O)c1nc(CCl)cs1 do in these assays?
SUMO HTRF inh: 1; PABP FP inh: inactive; eIF4E-4G inh: 0; PABP1 MLLE inh: 23; core dimer inh: 3; eIF4H inh: active

What do the screens show for `CC1CCN(C(=O)c2ccc3c(Cl)c4c(nc3c2)CCCC4)CC1`?
SUMO HTRF inh: -6; PABP FP inh: inactive; eIF4E-4G inh: 82*; PABP1 MLLE inh: -8; core dimer inh: -1; eIF4H inh: -5

What do the screens show for `Cc1cc(C)c(S(=O)(=O)NCc2ccc3c(c2)cc(C)n3C)c(C)c1`?
SUMO HTRF inh: -22; PABP FP inh: inactive; eIF4E-4G inh: 4; PABP1 MLLE inh: 27; core dimer inh: -12; eIF4H inh: 40

Results for COc1ccc(C(=O)NC(=S)NCc2cccnc2)cc1[N+](=O)[O-] ?
SUMO HTRF inh: 3; PABP FP inh: inactive; eIF4E-4G inh: 1; PABP1 MLLE inh: 38*; core dimer inh: -1; eIF4H inh: -5

How did Cc1cc(C(=O)NC(=S)Nc2cccc(NC(=O)C(C)C)c2)ccc1[N+](=O)[O-] do in these assays?
SUMO HTRF inh: -4; PABP FP inh: inactive; eIF4E-4G inh: 0; PABP1 MLLE inh: 38*; core dimer inh: -6; eIF4H inh: -3

Results for Cc1nnc(NC(=O)c2sc3ccccc3c2Cl)s1 ?
SUMO HTRF inh: 3; PABP FP inh: inactive; eIF4E-4G inh: -6; PABP1 MLLE inh: 2; core dimer inh: 13; eIF4H inh: -6

What do the screens show for `CCO/C=C1\C(=O)N(CC)c2ccccc21`?
SUMO HTRF inh: 1; PABP FP inh: active; eIF4E-4G inh: 3; PABP1 MLLE inh: 16; core dimer inh: -4; eIF4H inh: active
